Experimental data from ChEMBL document CHEMBL1126762, “Synthesis and anaerobic activity of novel 1-carba-1-dethiacephalosporins” (J Med Chem, 1993).
Converted amounts (≈) assume the structure as drawn.

What was measured:
[1] = system: Streptococcus pneumoniae; test: Antibacterial activity against aerobic Streptococcus pneumoniae PARK; type: functional
How it was run: (§1)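 MIC by agar dilution following the NCCLS M7-A2 (2nd ed.) procedure for bacteria that grow aerobically.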

[2] = Antibacterial activity against anaerobic Eubacterium aerofaciens 1235; type: functional; details: Collinsella aerofaciens
How it was run: (§2)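 MIC by agar dilution following the NCCLS M11-A2 (2nd ed.) procedure for antimicrobial testing of anaerobic bacteria.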

[3] = system: Klebsiella aerogenes; test: Antibacterial activity against aerobic Enterobacter aerogenes C32; type: functional; how it was run: as §1
[4] = system: Clostridium perfringens; test: Antibacterial activity against anaerobic Clostridium perfringens 81; type: functional
How it was run: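 Agar dilution MIC following NCCLS document M11-A2 (Vol. 10, no. 15), the method for antimicrobial testing of anaerobic bacteria; value reported as minimum inhibitory concentration.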

[5] = system: Pseudomonas aeruginosa; test: Antibacterial activity against aerobic Pseudomonas aeruginosa X239 strain; type: functional; how it was run: as §1
[6] = system: Clostridioides difficile; test: Antibacterial activity against anaerobic Clostridium difficile 2994 strain; type: functional; how it was run: as §2
[7] = system: Clostridium septicum; test: Antibacterial activity against anaerobic Clostridium septicum 1128; type: functional; how it was run: as §2
[8] = system: Eikenella corrodens; test: Antibacterial activity against anaerobic Bacteroides corrodens 1874; type: functional; how it was run: as §2
[9] = system: Bacteroides thetaiotaomicron; test: Antibacterial activity against anaerobic Bacteroides thetaiotaomicron 1438; type: functional; how it was run: as §2
[10] = system: Escherichia coli; test: Antibacterial activity against aerobic Escherichia coli EC14; type: functional; how it was run: as §1
[11] = system: Haemophilus influenzae; test: Antibacterial activity against aerobic Haemophilus influenzae RES 76; type: functional; how it was run: as §1
[12] = Antibacterial activity against anaerobic Fusobacterium symbiosum 1470; type: functional, fusobacterium symbosium; how it was run: as §2
[13] = system: Cutibacterium acnes; test: Antibacterial activity against anaerobic Propionibacterium acnes 79; type: functional; how it was run: as §2
[14] = system: Staphylococcus aureus; test: Antibacterial activity against aerobic Staphylococcus aureus X1.1 strain; type: functional; how it was run: as §1
[15] = system: Fusobacterium necrophorum; test: Antibacterial activity against anaerobic Fusobacterium necrophorum 6054A; type: functional; how it was run: as §2
[16] = system: Prevotella melaninogenica; test: Antibacterial activity against anaerobic Bacteroides melaninogenicus 1856/28; type: functional; how it was run: as §2
[17] = Antibacterial activity against anaerobic Peptostreptococcus intermedius 1264; type: functional; how it was run: as §2
[18] = Antibacterial activity against anaerobic Peptococcus asaccharolyticus 1302; type: functional; details: Peptoniphilus asaccharolyticus; how it was run: as §2
[19] = system: Anaerococcus prevotii; test: Antibacterial activity against anaerobic Peptococcus prevoti 1281; type: functional; how it was run: as §2
[20] = system: Prevotella melaninogenica; test: Antibacterial activity against anaerobic Bacteroides melaninogenicus 2736; type: functional; how it was run: as §2
[21] = system: Bacteroides fragilis; test: Antibacterial activity against anaerobic Bacteroides fragilis 1936B; type: functional; how it was run: as §2
[22] = system: Peptostreptococcus anaerobius; test: Antibacterial activity against anaerobic Peptostreptococcus anaerobius 1451; type: functional; how it was run: as §2
[23] = system: Phocaeicola vulgatus; test: Antibacterial activity against anaerobic Bacteroides vulgatus 1211; type: functional; how it was run: as §2
[24] = system: Bacteroides fragilis; test: Antibacterial activity against anaerobic Bacteroides fragilis 111; type: functional; how it was run: as §2
[25] = system: Klebsiella pneumoniae; test: Antibacterial activity against aerobic Klebsiella pneumoniae X26; type: functional; how it was run: as §1
[26] = system: Staphylococcus epidermidis; test: Antibacterial activity against aerobic Staphylococcus epidermidis 222; type: functional; how it was run: as §1
[27] = system: Bacteroides fragilis; test: Antibacterial activity against anaerobic Bacteroides fragilis 1877; type: functional; how it was run: as §2

| Structure (SMILES) | MIC [1] [µg/mL] | MIC [2] [µg/mL] | MIC [3] [µg/mL] | MIC [4] [µg/mL] | MIC [5] [µg/mL] | MIC [6] [µg/mL] | MIC [7] [µg/mL] | MIC [8] [µg/mL] | MIC [9] [µg/mL] | MIC [10] [µg/mL] | MIC [11] [µg/mL] | MIC [12] [µg/mL] | MIC [13] [µg/mL] | MIC [14] [µg/mL] | MIC [15] [µg/mL] | MIC [16] [µg/mL] | MIC [17] [µg/mL] | MIC [18] [µg/mL] | MIC [19] [µg/mL] | MIC [20] [µg/mL] | other results |
| --- | --- | --- | --- | --- | --- | --- | --- | --- | --- | --- | --- | --- | --- | --- | --- | --- | --- | --- | --- | --- | --- |
| CO/N=C(\C(=O)N[C@@H]1C(=O)N2C(C(=O)O)=C(Sc3ncc([N+](=O)[O-])s3)CC[C@H]12)c1csc(N)n1 | 0.008 (≈ 0.0152 µM) | 8 (≈ 15.2 µM) | 2 (≈ 3.81 µM) | 2 (≈ 3.81 µM) | > 128 | 2 (≈ 3.81 µM) | ≤ 0.5 | 8 (≈ 15.2 µM) | ≤ 0.5 | 0.5 (≈ 0.951 µM) | 0.06 (≈ 0.114 µM) | 1 (≈ 1.9 µM) | ≤ 0.5 | 0.125 (≈ 0.238 µM) | ≤ 0.5 | 4 (≈ 7.61 µM) | ≤ 0.5 | ≤ 0.5 | ≤ 0.5 | 4 (≈ 7.61 µM) | MIC [21]: 4 µg/mL (≈ 7.61 µM); MIC [22]: ≤ 0.5 µg/mL; MIC [23]: 2 µg/mL (≈ 3.81 µM); MIC [24]: 8 µg/mL (≈ 15.2 µM); MIC [25]: 0.125 µg/mL (≈ 0.238 µM); MIC [26]: 0.5 µg/mL (≈ 0.951 µM); MIC [27]: 2 µg/mL (≈ 3.81 µM) |
| CO[C@@]1(NC(=O)C2SC(=C(C(N)=O)C(=O)O)S2)C(=O)N2C(C(=O)O)=C(CSc3nnnn3C)CS[C@@H]21 (stereo partly specified) [CEFOTETAN] | 4 (≈ 6.95 µM) | 4 (≈ 6.95 µM) | 8 (≈ 13.9 µM) | 1 (≈ 1.74 µM) | > 128 | 16 (≈ 27.8 µM) | 4 (≈ 6.95 µM) | 8 (≈ 13.9 µM) | 1 (≈ 1.74 µM) | 0.125 (≈ 0.217 µM) | 1 (≈ 1.74 µM) | 128 (≈ 222 µM) | 1 (≈ 1.74 µM) | 8 (≈ 13.9 µM) | > 128 | 128 (≈ 222 µM) | 8 (≈ 13.9 µM) | 1 (≈ 1.74 µM) | 8 (≈ 13.9 µM) | 128 (≈ 222 µM) | MIC [21]: 8 µg/mL (≈ 13.9 µM); MIC [22]: 128 µg/mL (≈ 222 µM); MIC [23]: 4 µg/mL (≈ 6.95 µM); MIC [24]: 8 µg/mL (≈ 13.9 µM); MIC [25]: 0.125 µg/mL (≈ 0.217 µM); MIC [26]: 16 µg/mL (≈ 27.8 µM); MIC [27]: 8 µg/mL (≈ 13.9 µM) |
| CO/N=C(\C(=O)N[C@@H]1C(=O)N2C(C(=O)O)=C(Sc3ncc(C#N)s3)CC[C@H]12)c1csc(N)n1 | 0.008 (≈ 0.0158 µM) | 16 (≈ 31.6 µM) | 0.5 (≈ 0.989 µM) | 0.25 (≈ 0.494 µM) | 128 (≈ 253 µM) | 0.06 (≈ 0.119 µM) | 1 (≈ 1.98 µM) | > 128 | 4 (≈ 7.91 µM) | 0.5 (≈ 0.989 µM) | 0.125 (≈ 0.247 µM) | 2 (≈ 3.96 µM) | 0.03 (≈ 0.0593 µM) | 0.25 (≈ 0.494 µM) | 0.25 (≈ 0.494 µM) | 0.25 (≈ 0.494 µM) | 0.03 (≈ 0.0593 µM) | 0.25 (≈ 0.494 µM) | 0.5 (≈ 0.989 µM) | 32 (≈ 63.3 µM) | MIC [21]: > 128 µg/mL; MIC [22]: 0.5 µg/mL (≈ 0.989 µM); MIC [23]: 16 µg/mL (≈ 31.6 µM); MIC [24]: > 128 µg/mL; MIC [25]: 0.25 µg/mL (≈ 0.494 µM); MIC [26]: 1 µg/mL (≈ 1.98 µM); MIC [27]: 16 µg/mL (≈ 31.6 µM) |
